MITF TRPM1 HTS = increases MITF-driven TRPM1 promoter luciferase signal; SK-MEL-5 TRPM1-promoter luciferase, 24 h; % of positive control, neutral wells = 0; actives 0.75% (n = 300,000); AID 588334; activation, % at 12.5 µM;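 active means mean activation of at least 80% with every replicate also reaching 80%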;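 further: 0% = neutral control wells and 100% = parthenolide positive control wells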
Vif inh = inhibitors of HIV Vif; inhibition, % at 7.49 µM; actives 0.35% (n = 340,000); AID 602346; HEK293T cells, Vif self-association by quenched fluorescence, imaging, 24 h; in the data active means inhibition above about 50%, passing the limit was not always enough
XiGFP reactiv = X-chromosome reactivation activator; activation, % at 7.58 µM; XiGFP mouse fibroblasts, % GFP-positive cells imaging, 3 d; cells co-treated with 5-aza-dC sensitizer; scaled so ellipticine positive control = 100%; actives 0.055% (n = 360,000);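 active means mean normalized replicate activation at least 10% and every replicate at or above 10%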;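 further: 0% = median of on-plate neutral control wells and 100% = ellipticine 6 µM median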
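Schedule: 3 d treatment, 15 min room-temperature fixation; system: 68-5-11 XiGFP fibroblast line; buffer or medium: DMEM plus 5-aza-dC sensitizer; control set: ellipticine 6 µM positive control; compound: one concentration, pinned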
esBAF inh = SWI/SNF esBAF complex inhibition | mouse ES cells, Bmi1-luciferase knock-in reporter, 24 h; 100% = twice the neutral-well signal | actives 2% (n = 350,000) | reporter increase, % at 12.5 µM; in the data active means activation above about 40%;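 further: 0% = median of the plate's neutral control wells and 100% = double that signal; a rise in the Bmi1 reporter signal indicates esBAF inhibition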
Wnt bcat act = activators of Wnt/beta-catenin signaling; Wnt/beta-catenin reporter cell assay, activator, plate reader; activation, % at 9.35 µM; actives 1.2% (n = 300,000); in the data active means activation above about 30%, passing the limit was not always enough;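 further: 0% = neutral control wells and 100% = positive control wells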
* hit, by the source's call. A selection: hits, their analogues and other compounds. The true share with any hit is near 2.6%.

`CCOc1cc(/C=C/c2nc3ccccc3c(=O)[nH]2)ccc1O` gave MITF TRPM1 HTS 78.2, Vif inh 1.5, XiGFP reactiv 0.0, esBAF inh 71.0* and Wnt bcat act 7.9.
Cc1nc(C)c(-c2csc(Nc3ncccc3C)n2)s1 was read as MITF TRPM1 HTS 35.9, Vif inh -14.8, XiGFP reactiv 0.0, esBAF inh 54.7* and Wnt bcat act 14.7.
For COCC(=O)N1[C@@H](CO)[C@@H](c2ccc(-c3cccc(OC)c3)cc2)C12CN(C(C)=O)C2 the results were XiGFP reactiv 0.0.
For COc1cc(/C=C/C(=O)N2C(=O)c3cccc(N)c3C2=O)cc(OC)c1OC the results were MITF TRPM1 HTS -12.5, Vif inh inconclusive, XiGFP reactiv -0.1, esBAF inh 20.1 and Wnt bcat act 134.7*.
Screening CCCCOc1ccc(-c2nnn(CCC(=O)N3CCOCC3)n2)cc1 returned MITF TRPM1 HTS 59.8, esBAF inh 62.7* and Wnt bcat act 11.4.
For C[C@@H]1CN([C@@H](C)CO)C(=O)c2cccc(NS(=O)(=O)c3ccc(Cl)cc3)c2O[C@@H]1CN(C)C(=O)Nc1ccc(C(F)(F)F)cc1 the results were XiGFP reactiv 0.0.
`O=C1C(=C2CCCCC2)SC(=S)N1Cc1ccco1` gave MITF TRPM1 HTS -12.8, Vif inh -8.5, esBAF inh -3.2 and Wnt bcat act -3.9.
For O=c1nc2sc3ccccc3n2c(=O)n1-c1cccc(Cl)c1 the results were Vif inh -0.9 and esBAF inh 76.2*.
CCCCNC(=O)CCC(=O)Nc1ccc2nc(N3CCOCC3)cc(C)c2c1 was read as Vif inh -12.5, esBAF inh 43.1* and Wnt bcat act 14.4.
`O=C(Nc1cccc(O)c1)c1noc2c1CCCCC2` gave MITF TRPM1 HTS -32.4, Vif inh -0.6 and Wnt bcat act 7.5.
`CCC(=O)N(C)C[C@H]1Oc2cc(Br)ccc2S(=O)(=O)N([C@H](C)CO)C[C@@H]1C` gave XiGFP reactiv -0.8 and esBAF inh -1.2.
O=C(NCc1ccccc1)c1csc(-c2cccnc2)n1 was read as MITF TRPM1 HTS 5.4, Vif inh 2.8, XiGFP reactiv 0.3 and Wnt bcat act -0.8.
`CCCc1nc2ccc(NC(=O)c3cccs3)cc2c(=O)n1Cc1ccccc1Cl` gave MITF TRPM1 HTS 5.6, Vif inh 1.4, XiGFP reactiv 0.0 and Wnt bcat act -1.8.
For O=c1cc(OCc2ccccc2)cc[nH]1 the results were MITF TRPM1 HTS 1.0, Vif inh -3.4, XiGFP reactiv -0.5, esBAF inh 1.2 and Wnt bcat act 0.3.
CCCN(C)C[C@H]1Oc2cc(C#CC3CCCCC3)ccc2S(=O)(=O)N([C@@H](C)CO)C[C@H]1C was read as XiGFP reactiv 0.0 and esBAF inh -4.7.
For Clc1ccc(-c2nc(C3CCCCC3)no2)cc1 the results were MITF TRPM1 HTS 90.6*, Vif inh 14.9, XiGFP reactiv 0.0, esBAF inh 75.6* and Wnt bcat act 70.7*.
`N#Cc1ccc(C(=O)NC2=NCCS2)cc1` gave MITF TRPM1 HTS 61.7, Vif inh -5.7, XiGFP reactiv -0.1, esBAF inh 48.0* and Wnt bcat act 13.5.
For CC(=O)c1cccc(NC(=S)NC(=O)c2ccccc2Br)c1 the results were MITF TRPM1 HTS 12.2, Vif inh -2.7, XiGFP reactiv 0.0 and Wnt bcat act -2.7.
O=C(C[C@H]1C=C[C@@H](NC(=O)c2ccncc2)[C@@H](CO)O1)Nc1ccc(-c2ccccc2)cc1 was read as XiGFP reactiv -0.3.
`Cc1[nH]c2ccccc2c1/C=C/c1nc2ccccc2c(=O)[nH]1` gave MITF TRPM1 HTS 92.6*, Vif inh -5.8, XiGFP reactiv -0.1, esBAF inh 45.8* and Wnt bcat act -0.6.
For O=C(COC(=O)c1ccccc1Br)NC1CCCCCCC1 the results were MITF TRPM1 HTS 35.2, Vif inh 4.7, XiGFP reactiv 0.2 and Wnt bcat act -3.9.
Screening CC(=O)c1cc(CC=C(C)C)c(O)c(CC=C(C)C)c1O returned Vif inh 63.6* and esBAF inh -7.9.
For S=c1nc(NCCc2ccccc2Cl)c2ccccc2[nH]1 the results were MITF TRPM1 HTS 72.0, Vif inh 2.2, XiGFP reactiv 0.1, esBAF inh 41.4* and Wnt bcat act 26.0.
